Screens deposited in PubChem by several laboratories.
A selection: hits, their analogues and other compounds. The true share with any hit is near 3%.
B2AR ag = agonists of human beta-2 adrenergic receptor inducing internalization; P07550; Am2.2-beta2AR cells, FAP receptor internalization, flow cytometry; response, % (concentration not given with the values); 0.43% of 340,000 active; AID 504454;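 active = response above a set limit, near 3 SD of response in nonfluorescent compounds, cut at about 42% in these data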
PfG6PD inh = PfG6PD (Plasmodium falciparum) enzyme inhibition | 0.78% of 350,000 active | PfGluPho enzyme, NADPH resazurin-diaphorase fluorescence | AID 504690 | inhibition, % at 20 µM;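 active = inhibition reaching at least a set limit at 20 µM in the primary screen, cut at about 59% in these data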;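 also: 0% = DMSO wells with substrate and 100% = DMSO wells lacking glucose-6-phosphate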
ABHD5 PLIN5 PPI = inhibitors of human ABHD5-perilipin-5 interaction | Q00G26+Q8WTS1 | Split G. princeps luciferase complementation, luminescence, 4 h | inhibition, % at 4 µM | 0.78% of 360,000 active;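 active = inhibition above the mean inhibition across every tested compound plus 3 SD, cut at about 22% in these data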;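 also: 0% = DMSO only wells and the 100% control is not disclosed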
Target sequence (Q00G26 whole entry, looked up): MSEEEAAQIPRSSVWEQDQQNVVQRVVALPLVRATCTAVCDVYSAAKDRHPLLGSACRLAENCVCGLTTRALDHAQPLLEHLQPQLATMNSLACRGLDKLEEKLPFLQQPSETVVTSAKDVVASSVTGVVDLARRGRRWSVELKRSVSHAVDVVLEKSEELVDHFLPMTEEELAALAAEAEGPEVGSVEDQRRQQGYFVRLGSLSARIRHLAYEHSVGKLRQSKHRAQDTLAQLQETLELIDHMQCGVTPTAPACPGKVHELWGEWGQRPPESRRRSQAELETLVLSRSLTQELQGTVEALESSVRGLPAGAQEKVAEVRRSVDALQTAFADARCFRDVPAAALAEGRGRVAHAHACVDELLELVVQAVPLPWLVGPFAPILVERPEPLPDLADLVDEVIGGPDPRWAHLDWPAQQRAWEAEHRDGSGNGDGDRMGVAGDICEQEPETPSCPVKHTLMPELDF
Target sequence (Q8WTS1 whole entry, looked up): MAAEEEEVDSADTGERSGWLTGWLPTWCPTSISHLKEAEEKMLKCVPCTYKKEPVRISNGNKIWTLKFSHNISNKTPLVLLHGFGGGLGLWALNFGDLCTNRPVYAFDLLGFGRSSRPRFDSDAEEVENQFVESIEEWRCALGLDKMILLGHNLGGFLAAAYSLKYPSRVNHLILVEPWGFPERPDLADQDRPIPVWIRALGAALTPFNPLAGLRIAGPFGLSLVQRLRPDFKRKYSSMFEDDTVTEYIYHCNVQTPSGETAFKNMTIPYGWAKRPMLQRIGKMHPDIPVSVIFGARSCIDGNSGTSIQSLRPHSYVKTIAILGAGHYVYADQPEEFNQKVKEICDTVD
MC4R ag barr = agonists of human melanocortin 4 receptor (MC4R) beta-arrestin; P32245; U2OS MC4R beta-arrestin complementation, luminescence; percent of melanotan II response, DMSO zero; activation, % at 8.9 µM; 0.98% of 360,000 active; AID 540308;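 active = activation above a per-plate cutoff, the mean activation of sample wells on that plate plus 3 SD, cut at about 8% in these data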
MC4R antagonist = antagonists of human melanocortin 4 receptor (MC4R). MC4R-expressing cells, MTII-stimulated cAMP, LANCE TR-FRET. AID 540295. P32245. inhibition, % at 6.5 µM. 0.48% of 360,000 active;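 active = inhibition above its plate's cutoff, the mean of tested wells on that plate plus 3 SD, cut at about 29% in these data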;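 also: 0% = Melanotan II alone and 100% = Melanotan II plus saturating MCL0020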
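system = U2OS cells with stable human MC4R expression | also added = Melanotan II challenge after compound preincubation | dosing = one concentration, 6.5 µM nominal | incubation = compound 30 min, challenge 1 h, detection 1 h | measured by = TR-FRET with Eu-cAMP and labeled anti-cAMP, 671 nm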
B2AR ag CP1 = human beta-2 adrenergic receptor agonism, cherry pick. shares compounds with B2AR ag. Am2.2-beta2AR cells, FAP surface receptor, flow cytometry; active compounds read low. percent response (surface receptor), % at 10 µM. 25% of 1,100 active. AID 540358;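 active = surface receptor percent response at or below 58%, roughly 3 SD from nonfluorescent compounds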
FAP fluor counter = counter-screen for beta-2AR agonists: fluorescence in Am2.2 cells; shares compounds with B2AR ag; FAP fluorogen flow cytometry, fluorescence counterscreen; active compounds read low; calls only at 10 µM; 1,100 tested, under 10 active;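 active = percent response below a set limit in fluorescence channel 1 and below 50% in channel 8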
PfG6PD confirm = PfG6PD inhibition, single-dose confirmed | 34% of 2,400 active | inhibition, % at 20 µM | AID 504753 | shares compounds with PfG6PD inh | recombinant PfGluPho, NADPH-diaphorase-resazurin fluorescence;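 active = inhibition of at least 50% at 20 µM in any single replicate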;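 also: 0% = DMSO with substrate and 100% = DMSO lacking glucose-6-phosphate substrate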
Diaph ctr 10uM = counter-screen for P. falciparum G6PD inhibitors: diaphorase inhibitors, oxidizers; AID 504862; shares compounds with PfG6PD inh; inhibition, % at 20 µM; diaphorase-coupled resazurin reduction, fluorescence, NADPH 10 uM; 39% of 820 active;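 active = average inhibition reaching 50% or more with the compound at 20 µM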;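 also: resorufin red fluorescence formed as diaphorase reduces resazurin using NADPH; 0% = DMSO with enzyme and 100% = DMSO without enzyme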
Diaph ctr 30uM = diaphorase inhibition or oxidation at 30 uM NADPH | 29% of 820 active | AID 504863 | Diaphorase/resazurin coupled assay, resorufin fluorescence | shares compounds with PfG6PD inh | inhibition, % at 20 µM;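 active = inhibition averaging 50% or more, tested at 20 µM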;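 also: 0% = DMSO with enzyme and 100% = DMSO wells lacking diaphorase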
ABHD5-PLIN5 conf = ABHD5-PLIN5 interaction inhibition, confirmed; AID 651612; inhibition, % at 4 µM; 67% of 2,200 active; biochemical ABHD5-PLIN5 interaction, luminescence; shares compounds with ABHD5 PLIN5 PPI; in the data active = inhibition above about 23%;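 also: 0% = DMSO vehicle wells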
HNF4 split-luc = counter-screen for ABHD5-PLIN5 inhibitors: HNF4 split-luciferase. AID 651674. shares compounds with ABHD5 PLIN5 PPI. 77% of 2,200 active. HNF4 dimerization, luminescence, biochemical. inhibition, % at 4 µM;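 active = mean inhibition across replicate wells exceeding the computed hit threshold, cut at about 13% in these data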;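 also: light from luciferase halves that rejoin when HNF4 fusion proteins dimerize; 0% = DMSO only wells and the 100% control is not given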
An asterisk follows results filed as active; i = inactive; . = not tested or not shown; + = active, no number.

SMILES | B2AR ag | PfG6PD inh | ABHD5 PLIN5 PPI | MC4R ag barr | MC4R antagonist | B2AR ag CP1 | FAP fluor counter | others
CC1(C)C(=O)CCC2C1=CCC1C2CCC2(C)C(O)CCC12 (stereo not given) | -1 | 1 | 4 | -1 | 1 | . | .
COc1ccc(C(c2nnnn2-c2c(C)cccc2C)N2CCC3(CC2)C(=O)NCN3c2ccccc2)cc1 (stereo not given) | . | . | 5 | . | . | . | .
NC(=S)/N=C/c1c(O)[nH]c(=O)[nH]c1=O | -1 | -6 | 5 | -5 | -4 | . | .
COc1ccc(CNCCc2c(C)[nH]c3ccc(OC(F)(F)F)cc23)c(OC)c1 | 43* | 14 | 13 | 5 | 10 | 81 | i
O=C1C=C(N2CC2)c2ccccc2C1=O | . | 100* | -37 | 1 | -19 | . | . | PfG6PD confirm=72*;Diaph ctr 10uM=54*;Diaph ctr 30uM=63*
O=C(O)CCn1cc(C=C2C(=O)NC(=S)NC2=O)c(-c2cccc(Cl)c2)n1 | 3 | 14 | 7 | -2 | -8 | . | .
NCCc1ccc(OCc2ccccc2)c(OCc2ccccc2)c1 | 43* | 5 | 28* | 3 | 5 | 100 | i | ABHD5-PLIN5 conf=14;HNF4 split-luc=7
CCC(=NCc1cccnc1)c1c(O)n(-c2ccccc2)c(=O)[nH]c1=O | 4 | -7 | 0 | -1 | 0 | . | .
CC(=O)O[C@@H]1CC[C@]2(C)C3CC[C@@]4(C)C(C[C@@H](O)[C@@H]4O)C3[C@@H](OC(C)=O)C[C@H]2C1 (stereo not given in full) | 5 | -27 | -4 | 2 | 11 | . | .
CC(Cc1ccc(O)cc1)NCC(O)c1ccc(O)c(O)c1 (stereo not given) | . | 38 | -4 | -2 | -1 | 9.6* | i
CC(C)C(NC(=O)C(C(C)C)N(C)C)C(=O)N(C)C(C(=O)N1CCCC1C(=O)N1CCCC1C(=O)NCc1ccccc1)C(C)C (stereo not given) | 16 | -5 | -9 | 1 | -25 | . | .
CC(NCc1ccc(Cl)cc1Cl)C(O)c1ccccc1 (stereo not given) | -4 | 1 | 0 | 3 | -4 | 117 | i
CC(NCc1cccc(Cl)c1Cl)C(O)c1ccccc1 (stereo not given) | -12 | 14 | 6 | 3 | 10 | 109 | i
Cc1nn(Cc2ccccc2)c(Cl)c1C(=O)OC(C)C(=O)Nc1ccc(F)cc1Cl (stereo not given) | -6 | -2 | 2 | 2 | 12 | . | .
CC12CC[C@H]3[C@@H](CCC4(O)C[C@H](O)CCC34/C=N/NC(=O)c3ccccc3Cl)C1(O)CCC2C1=CC(=O)OC1 (stereo not given in full) | -5 | -10 | -4 | -1 | 4 | . | .
C=CCN1CC[C@]23c4c5ccc(O)c4OC2C(=O)CC[C@@]3(O)C1C5 (stereo not given in full) | -6 | 10 | 2 | -1 | 9 | . | .
COc1ccc(C(O)CNC(C)C)c(F)c1OC (stereo not given) | -13 | -8 | 9 | -1 | 7 | 116 | i
O=C1NC(=S)NC(=O)C1=Cc1ccc(Br)s1 | 54* | 65* | -11 | -1 | 13 | . | . | PfG6PD confirm=84*;Diaph ctr 10uM=-24;Diaph ctr 30uM=-16
Cc1cccc(C)c1-n1nnnc1C(c1ccnc2ccccc12)N1CCC2(CC1)C(=O)NCN2c1ccccc1 (stereo not given) | . | . | 6 | . | . | . | .
CCOc1c(Cl)cc(CNC(C)C(O)c2ccccc2)cc1OC (stereo not given) | 7 | -9 | -3 | -1 | 8 | 107 | i
COC(=O)C1=C(c2ccc(OCc3ccccc3)cc2)C[C@@H]2CC[C@H]1N2C(=O)NCc1ccc(OC)c(OC)c1 | 1 | -4 | 4 | -1 | 12 | 103 | i
COC(=O)[C@]12OC[C@]34C([C@@H](O)[C@@H]1O)[C@]1(C)CC(=O)C(O)=C(C)[C@@H]1C[C@H]3OC(=O)[C@H](O)[C@@H]24 (stereo not given in full) | 42* | -6 | 7 | -2 | -3 | 64 | i
O=C(c1ccccc1F)N1C[C@H]2C[C@@H](C1)c1cccc(=O)n1C2 | 11 | -13 | -9 | -2 | 0 | . | .
C[C@]12CCC3C(CC[C@H]4C[C@H](O)CC[C@]34C)C1C[C@@H](CCCCl)[C@@H]2O (stereo not given in full) | . | . | -1 | -2 | 6 | . | .
CC(CCc1ccccc1)NC(C)C(O)c1ccc(O)cc1 (stereo not given) | 4 | -2 | -2 | -2 | 0 | 109 | i
SMILES | B2AR ag | PfG6PD inh | ABHD5 PLIN5 PPI | MC4R ag barr | MC4R antagonist | B2AR ag CP1 | FAP fluor counter | others
COc1ccc(C(O)C(C)NC(C)C(O)c2ccc(OC)cc2)cc1 (stereo not given) | -1 | -2 | 4 | 2 | -4 | 123 | i
CC1C(=O)CC2(C(C)C)CC12 (stereo not given) | . | . | 2 | -1 | 2 | . | .
CC1=NN(c2ccccc2)C(=O)C1/C=C1\C(=O)NC(=O)N(c2cc(C)cc(C)c2)C1=O (stereo not given) | 6 | -31 | -14 | -1 | 5 | . | .
COC(=O)C1=C(c2cc3ccccc3s2)C[C@@H]2CC[C@H]1N2C(=O)NCc1ccc(C(F)(F)F)cc1 | 74* | 22 | -13 | 1 | 14 | 89 | i
Cc1nc2ccsc2c(=O)n1-c1ccccc1Cl | 3 | -5 | 4 | 0 | -7 | . | .
CC(NCc1ccc(Cl)cc1)C(O)c1ccccc1 (stereo not given) | -5 | -6 | 7 | -1 | 2 | 102 | i
COc1ccc(C[C@H]2NC[C@H](O)[C@H]2OC(C)=O)cc1 | 94* | -2 | -1 | 0 | 3 | 28* | +
CCC[C@H](N[C@@H](CCC)[C@H](O)c1ccccc1)[C@H](O)c1ccccc1 | -6 | 3 | 2 | 1 | -1 | 112 | i
COc1cc(OC)c(OC)cc1CNC(C)C(O)c1ccccc1 (stereo not given) | 6 | -17 | 3 | 4 | -5 | 118 | i
Cc1ccc(N2C(=O)NC(=O)/C(=C/c3cnn(-c4ccc(C)cc4)c3)C2=O)cc1 | 23 | 36 | 7 | 2 | 5 | . | .
Cc1cccc(C2=NCC(=O)N(CC(=O)NCc3ccco3)c3sc4c(c32)CCCC4)c1 | -8 | -6 | -1 | 1 | 7 | . | .
